Laboratory results: article PMC9206500 (Journal of medicinal chemistry, 2021)
Where two headings read alike, the source gives them in different places. Each block holds one compound with its values, some of them ahead of it.

Assays:
[1] = tested on: three human malignant melanoma cell lines and three breast cancer cell lines; test: MTS cell proliferation assay, average over the panel; type: cell-based; conditions: for IC50: read-out: average IC50
[2] = Liver microsome stability assay, human; conditions: for fold improvement of half-life in human liver microsomes: compared to parent compound CH-2-77
[3] = tested on: M14/LCC6MDR1; test: MTS cell proliferation assay, M14/LCC6MDR1; type: cell-based; conditions: Homo sapiens, 72 h, read-out: IC50, M14/LCC6MDR1
[4] = tested on: A375/TxR cells; test: Cell cycle analysis by flow cytometry; type: cell-based, human; conditions: 24 h; controls 10 nM, 60c 2.5, 5, 10 nM
[5] = target: purified porcine brain tubulin (Sus scrofa, UniProt P02554+Q2XVP4); test: Cell-free tubulin polymerization assay; type: biochemical; conditions: 10 μM, tubulin 3 mg/mL, GTP 1 mM, 1 h
purified porcine brain tubulin, sequence (Q2XVP4 whole entry): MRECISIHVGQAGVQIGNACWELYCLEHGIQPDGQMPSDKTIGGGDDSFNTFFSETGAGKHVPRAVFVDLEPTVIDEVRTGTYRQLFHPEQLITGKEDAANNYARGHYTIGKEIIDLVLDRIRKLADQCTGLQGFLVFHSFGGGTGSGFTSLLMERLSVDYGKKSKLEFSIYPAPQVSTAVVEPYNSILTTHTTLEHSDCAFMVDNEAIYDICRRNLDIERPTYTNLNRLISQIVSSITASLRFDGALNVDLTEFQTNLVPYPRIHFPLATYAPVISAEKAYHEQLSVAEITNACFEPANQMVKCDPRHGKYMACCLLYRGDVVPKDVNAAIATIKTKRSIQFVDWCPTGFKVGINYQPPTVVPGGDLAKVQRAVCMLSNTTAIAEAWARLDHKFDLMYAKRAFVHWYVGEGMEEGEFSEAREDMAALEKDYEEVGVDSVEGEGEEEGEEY
purified porcine brain tubulin, sequence (P02554 whole entry): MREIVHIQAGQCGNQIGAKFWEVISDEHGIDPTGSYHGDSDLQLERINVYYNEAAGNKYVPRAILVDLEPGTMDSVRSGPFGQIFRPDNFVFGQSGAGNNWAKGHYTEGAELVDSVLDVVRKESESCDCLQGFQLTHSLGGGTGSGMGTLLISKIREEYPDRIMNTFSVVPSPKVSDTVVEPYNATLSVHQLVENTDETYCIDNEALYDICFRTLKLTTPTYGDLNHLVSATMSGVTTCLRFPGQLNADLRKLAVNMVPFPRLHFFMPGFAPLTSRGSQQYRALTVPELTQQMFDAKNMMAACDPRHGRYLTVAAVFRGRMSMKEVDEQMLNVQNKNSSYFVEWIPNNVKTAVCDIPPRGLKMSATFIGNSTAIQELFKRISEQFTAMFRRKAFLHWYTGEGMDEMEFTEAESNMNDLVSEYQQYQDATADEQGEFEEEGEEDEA

[6] = tested on: A375/TxR xenograft; test: A375/TxR xenograft antitumor efficacy; type: in vivo, NSG mice; conditions: for average tumor weight: vehicle 2.0 g; for tumor necrosis (H&E of excised tumors): 60c 10 and 20 mg/kg, paclitaxel 10 mg/kg
Outline: (§1)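 Hosts were NSG mice aged 5–6 weeks. At ~100 mm3 mice were randomized by weight and volume into four groups (3 male + 3 female each). Test compound vehicle was PEG300:Tween 80:saline 3:1:6. Dosing was IP three times weekly. The study ended when vehicle tumors neared ~1000 mm3.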

[7] = tested on: A375/TxR xenograft; test: Spontaneous metastasis in A375/TxR xenograft model; type: in vivo, NSG mice; conditions: for mice that developed liver metastases: n = 6
Outline: as §1

[8] = Systemic toxicity in A375/TxR tumor-bearing mice; type: in vivo, NSG mice; conditions: for histology of major organs (lung, liver, kidney, heart, spleen), H&E: paclitaxel 10 mg/kg, 60c 10 or 20 mg/kg IP
Outline: as §1

[9] = target: CYP1A (Homo sapiens, UniProt P05177); test: CYP inhibition, CYP1A; type: in vitro ADME; conditions: at 10 μM, HLM, phenacetin substrate
CYP1A, sequence (P05177 whole entry): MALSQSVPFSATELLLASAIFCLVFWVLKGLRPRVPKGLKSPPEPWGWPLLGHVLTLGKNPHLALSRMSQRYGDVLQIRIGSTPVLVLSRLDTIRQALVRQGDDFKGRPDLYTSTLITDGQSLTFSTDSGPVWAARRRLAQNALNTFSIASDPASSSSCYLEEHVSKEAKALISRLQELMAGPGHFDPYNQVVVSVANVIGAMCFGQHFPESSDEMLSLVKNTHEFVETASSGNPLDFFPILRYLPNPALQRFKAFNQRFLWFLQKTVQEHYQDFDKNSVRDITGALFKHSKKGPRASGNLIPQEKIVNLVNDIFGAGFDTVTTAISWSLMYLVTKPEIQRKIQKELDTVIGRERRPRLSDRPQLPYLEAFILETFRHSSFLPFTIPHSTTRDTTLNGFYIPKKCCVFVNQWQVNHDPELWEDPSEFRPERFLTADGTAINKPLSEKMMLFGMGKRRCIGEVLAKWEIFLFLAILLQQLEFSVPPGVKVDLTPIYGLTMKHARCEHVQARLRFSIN

[10] = target: CYP2B6 (Homo sapiens, UniProt P20813); test: CYP inhibition, CYP2B6; type: in vitro ADME; conditions: at 10 μM, HLM, bupropion substrate
CYP2B6, sequence (P20813 whole entry): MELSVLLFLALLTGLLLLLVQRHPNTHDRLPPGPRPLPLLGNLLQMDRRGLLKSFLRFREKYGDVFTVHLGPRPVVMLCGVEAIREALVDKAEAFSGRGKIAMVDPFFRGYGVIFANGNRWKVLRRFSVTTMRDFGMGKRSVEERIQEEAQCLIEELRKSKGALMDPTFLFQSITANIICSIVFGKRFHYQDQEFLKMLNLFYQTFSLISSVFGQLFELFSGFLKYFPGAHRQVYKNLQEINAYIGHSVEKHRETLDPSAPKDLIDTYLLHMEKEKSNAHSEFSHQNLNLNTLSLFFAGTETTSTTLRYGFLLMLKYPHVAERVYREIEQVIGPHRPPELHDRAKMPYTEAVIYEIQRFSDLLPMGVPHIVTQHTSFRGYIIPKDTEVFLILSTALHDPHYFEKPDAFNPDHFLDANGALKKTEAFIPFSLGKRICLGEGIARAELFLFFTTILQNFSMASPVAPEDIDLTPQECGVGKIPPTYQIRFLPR

[11] = target: CYP2C9 (Homo sapiens, UniProt P11712); test: CYP inhibition, CYP2C9; type: in vitro ADME; conditions: at 10 μM, HLM, diclofenac substrate
CYP2C9, sequence (P11712 whole entry): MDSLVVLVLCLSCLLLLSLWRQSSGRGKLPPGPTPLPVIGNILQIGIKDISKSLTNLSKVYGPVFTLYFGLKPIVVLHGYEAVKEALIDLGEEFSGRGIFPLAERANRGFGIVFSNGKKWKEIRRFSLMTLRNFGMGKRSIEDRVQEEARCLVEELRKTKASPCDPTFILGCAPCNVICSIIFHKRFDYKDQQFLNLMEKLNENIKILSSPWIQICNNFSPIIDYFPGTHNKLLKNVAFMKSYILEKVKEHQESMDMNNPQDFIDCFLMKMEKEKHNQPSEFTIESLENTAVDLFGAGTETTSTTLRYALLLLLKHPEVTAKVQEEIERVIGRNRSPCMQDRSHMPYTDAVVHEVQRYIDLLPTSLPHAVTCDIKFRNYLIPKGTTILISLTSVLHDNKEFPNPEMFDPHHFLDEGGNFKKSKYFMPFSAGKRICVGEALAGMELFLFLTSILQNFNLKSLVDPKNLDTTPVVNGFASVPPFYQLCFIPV

[12] = target: CYP2C19 (Homo sapiens, UniProt P33261); test: CYP inhibition, CYP2C19; type: in vitro ADME; conditions: at 10 μM, HLM, omeprazole substrate
CYP2C19, sequence (P33261 whole entry): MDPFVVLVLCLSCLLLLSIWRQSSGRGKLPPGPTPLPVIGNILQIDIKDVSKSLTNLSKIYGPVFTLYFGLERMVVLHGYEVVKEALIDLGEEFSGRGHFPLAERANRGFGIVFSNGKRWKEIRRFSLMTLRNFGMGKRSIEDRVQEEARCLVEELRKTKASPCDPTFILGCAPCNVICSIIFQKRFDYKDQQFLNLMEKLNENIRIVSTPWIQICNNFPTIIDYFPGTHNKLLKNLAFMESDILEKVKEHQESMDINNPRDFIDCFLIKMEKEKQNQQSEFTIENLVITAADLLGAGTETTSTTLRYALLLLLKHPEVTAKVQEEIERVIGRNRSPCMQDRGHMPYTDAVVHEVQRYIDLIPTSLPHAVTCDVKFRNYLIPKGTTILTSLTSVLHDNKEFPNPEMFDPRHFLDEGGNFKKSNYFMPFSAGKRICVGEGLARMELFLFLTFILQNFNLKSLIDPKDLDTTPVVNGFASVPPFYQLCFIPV

[13] = target: CYP2D6 (Homo sapiens, UniProt P10635); test: CYP inhibition, CYP2D6; type: in vitro ADME; conditions: at 10 μM, HLM, dextromethorphan substrate
CYP2D6, sequence (P10635 whole entry): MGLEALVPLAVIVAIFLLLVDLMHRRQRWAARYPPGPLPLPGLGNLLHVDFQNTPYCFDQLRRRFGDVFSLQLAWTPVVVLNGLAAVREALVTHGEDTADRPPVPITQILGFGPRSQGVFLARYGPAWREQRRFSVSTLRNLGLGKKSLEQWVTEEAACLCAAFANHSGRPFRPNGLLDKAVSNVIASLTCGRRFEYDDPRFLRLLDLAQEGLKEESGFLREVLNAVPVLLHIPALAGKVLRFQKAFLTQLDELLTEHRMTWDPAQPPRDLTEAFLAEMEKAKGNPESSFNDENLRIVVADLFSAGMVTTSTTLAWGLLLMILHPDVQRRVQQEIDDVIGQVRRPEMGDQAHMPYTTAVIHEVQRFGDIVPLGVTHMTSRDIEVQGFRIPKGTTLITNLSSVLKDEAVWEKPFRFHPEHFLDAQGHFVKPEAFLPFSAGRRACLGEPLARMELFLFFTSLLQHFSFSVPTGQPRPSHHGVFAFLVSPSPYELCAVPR

[14] = tested on: CYP3A; test: CYP inhibition, CYP3A; type: in vitro ADME, human; conditions: at 10 μM, HLM
[15] = tested on: TA98; test: AMES fluctuation test, TA98; set-up: species or system bacteria; conditions: strain TA98
[16] = tested on: A100; test: AMES fluctuation test, A100; set-up: species or system bacteria; conditions: strain A100
[17] = tested on: TA1535; test: AMES fluctuation test, TA1535; set-up: species or system bacteria; conditions: strain TA1535
[18] = tested on: TA1537; test: AMES fluctuation test, TA1537; set-up: species or system bacteria; conditions: strain TA1537
[19] = tested on: A375/TxR cells; test: Annexin V-FITC/PI apoptosis detection; type: cell-based, human; conditions: 10 nM, 24 h; untreated […]
[20] = tested on: MDA-MB-231; test: MTS cell proliferation assay, MDA-MB-231; type: cell-based, human; conditions: read-out: IC50 ± SEM, MDA-MB-231, breast cancer cell line, 72 h, n = 4
[21] = tested on: MDA-MB-453; test: MTS cell proliferation assay, MDA-MB-453; type: cell-based, human; conditions: read-out: IC50 ± SEM, MDA-MB-453, breast cancer cell line, 72 h, n = 4
[22] = tested on: SKBR3; test: MTS cell proliferation assay, SKBR3; type: cell-based, human; conditions: read-out: IC50 ± SEM, SKBR3, breast cancer cell line, 72 h, n = 4
[23] = tested on: A375; test: MTS cell proliferation assay, A375; type: cell-based, human; conditions: read-out: IC50 ± SEM, A375, melanoma cell line, 72 h, n = 4
[24] = tested on: M14; test: MTS cell proliferation assay, M14; type: cell-based, human; conditions: read-out: IC50 ± SEM, M14, melanoma cell line, 72 h, n = 4
[25] = tested on: RPMI7951; test: MTS cell proliferation assay, RPMI7951; type: cell-based, human; conditions: read-out: IC50 ± SEM, RPMI7951, melanoma cell line, 72 h, n = 4
[26] = Liver microsome stability assay, mouse; conditions: 0.5 mg/mL protein, 10 μM compound, NADPH

IC50 ([1]; Homo sapiens): 7.7 nM | fold improvement of half-life in human liver microsomes [2]: 3 fold
Compound: COc1cc(C(=O)c2cc(C)cc(-c3ccc(C)cc3)n2)cc(OC)c1OC [Compound 50a, (4-Methyl-6-(p-tolyl)pyridin-2-yl)(3,4,5-trimethoxyphenyl)-methanone]

fold improvement of half-life in human liver microsomes [2]: 3 fold
Compound: COc1cc(C(=O)c2cc(OC)c(OC)c(OC)c2)nc(-c2ccc(C)cc2)c1 [Compound 54a, (4-Methoxy-6-(p-tolyl)pyridin-2-yl)(3,4,5-trimethoxyphenyl)-methanone]

IC50 ([1]; Homo sapiens): 3.8 nM
Compound: COc1cc(C(=O)c2cccc(-c3ccc(C)cc3)n2)cc2c1OCCO2 [Compound 10, (8-Methoxy-2,3-dihydrobenzo[b][1,4]dioxin-6-yl)(6-(p-tolyl)-pyridin-2-yl)methanone]

IC50 ([1]; Homo sapiens): 18.3 nM
Compound: CCc1c(OC)cc(C(=O)c2cccc(-c3ccc(C)c(O)c3)n2)cc1OC [Compound 13, (4-Ethyl-3,5-dimethoxyphenyl)(6-(3-hydroxy-4-methylphenyl)-pyridin-2-yl)methanone]

IC50 ([1]; Homo sapiens): 80.5 nM
Compound: COc1cc(C(=O)c2nc(-c3ccc(C)c(O)c3)[nH]c2Br)cc(OC)c1OC [Compound 29, (5-Bromo-2-(3-hydroxy-4-methylphenyl)-1H-imidazol-4-yl)-(3,4,5-trimethoxyphenyl)methanone]

Compound: COc1cc2c(c(OC)c1OC)-c1ccc(OC)c(=O)cc1[C@@H](NC(C)=O)CC2 [colchicine]
IC50 [3]: > 1000 nM | effect on cell cycle distribution [4]: normal cell cycle progression

IC50 ([1]; Homo sapiens): 60.8 nM
Compound: COc1cc(C(=O)c2cc(F)cc(-c3ccc(C(F)F)cc3)c2)cc(OC)c1OC [Compound 64, (4′-(Difluoromethyl)-5-fluoro-[1,1′-biphenyl]-3-yl)(3,4,5-trimethoxyphenyl)methanone]

IC50 ([1]; Homo sapiens): 34.1 nM | fold improvement of half-life in human liver microsomes [2]: 19 fold
Compound: COc1cc(-c2n[nH]c3ccc(-c4ccc(C)c(O)c4)nc23)cc(OC)c1OC [Compound 22, 2-Methyl-5-(3-(3,4,5-trimethoxyphenyl)-1H-pyrazolo[4,3-b]-pyridin-5-yl)phenol]

effect on tubulin polymerization [5]: increased rate of tubulin polymerization
Compound: CC(=O)O[C@H]1C(=O)[C@@]2(C)[C@H]([C@H](OC(=O)c3ccccc3)[C@]3(O)C[C@H](OC(=O)[C@H](O)[C@@H](NC(=O)c4ccccc4)c4ccccc4)C(C)=C1C3(C)C)[C@]1(OC(C)=O)CO[C@@H]1C[C@@H]2O [paclitaxel, reference compound]
effect on cell cycle distribution [4]: normal cell cycle progression | increase of tumor volume vs vehicle ([6]; 10 mg/kg IP, 3 times/week, 18 days): approximately 5.3% | average tumor weight ([6]; 10 mg/kg IP): 2.1 g | tumor necrosis (H&E of excised tumors) [6]: all viable | mice that developed liver metastases ([7]; 10 mg/kg IP, vehicle 83%): 83% | histology of major organs (lung, liver, kidney, heart, spleen), H&E [8]: no apparent pathological changes in the major organs

Compound: COc1cc(C(=O)c2nc(-c3ccc(C)c(O)c3)ccc2F)cc(OC)c1OC [Compound 60c, (3-Fluoro-6-(3-hydroxy-4-methylphenyl)pyridin-2-yl)(3,4,5-trimethoxyphenyl)methanone]
CYP1A inhibition [9]: CYP1A (HLM, phenacetin substrate): 50.9% | CYP2B6 inhibition [10]: CYP2B6 (HLM, bupropion substrate): 12% | CYP2C9 inhibition [11]: CYP2C9 (HLM, diclofenac substrate): 54.7% | CYP2C19 inhibition [12]: CYP2C19 (HLM, omeprazole substrate): 49% | CYP2D6 inhibition [13]: CYP2D6 (HLM, dextromethorphan substrate): 11.9% | CYP3A inhibition ([14]; midazolam substrate): CYP3A (HLM, midazolam substrate): 34.7% | CYP3A inhibition ([14]; testosterone substrate): CYP3A (HLM, testosterone substrate): 51.8% | AMES fluctuation test [15]: TA98: no mutation | AMES fluctuation test [16]: A100: no mutation | AMES fluctuation test [17]: TA1535: no mutation | AMES fluctuation test [18]: TA1537: no mutation | effect on tubulin polymerization [5]: strongly inhibited microtubule polymerization | effect on cell cycle distribution [4]: dose-dependent accumulation of cells in the G2/M phase | average tumor weight ([6]; 10 mg/kg IP): 1.13 g | average tumor weight ([6]; 20 mg/kg IP): 0.76 g | tumor necrosis (H&E of excised tumors) [6]: highly necrotic | mice that developed liver metastases ([7]; 20 mg/kg IP): none | lung metastasis (H&E) ([7]; 10 and 20 mg/kg IP): lung nodules were markedly sparse and of reduced size | body weight during therapy ([8]; 10 or 20 mg/kg IP, 3 times/week, 18 days): without weight loss | histology of major organs (lung, liver, kidney, heart, spleen), H&E [8]: no apparent pathological changes in the major organs

IC50 ([1]; Homo sapiens): 2.5 nM | effect on tubulin polymerization [5]: interfered with tubulin polymerization
Compound: COc1cc(C(=O)c2cccc(-c3ccc(C)c(O)c3)n2)cc(OC)c1OC [CH-2–77]
apoptotic cells [19]: 51.1%

IC50 ([1]; Homo sapiens): 26.3 nM
Compound: COc1cc(C(=O)c2ccnc(-c3c[nH]c4ccccc34)n2)cc(OC)c1OC [Compound 46b, (2-(1H-Indol-3-yl)pyrimidin-4-yl)(3,4,5-trimethoxyphenyl)-methanone]

IC50 ([1]; Homo sapiens): 48.7 nM
Compound: COc1cc(C(=O)c2cccc(-c3ccc(N(C)C)cc3)n2)cc(OC)c1OC [Compound 4c, (6-(4-(Dimethylamino)phenyl)pyridin-2-yl) (3,4,5-trimethoxyphenyl)methanone]
fold reduction in antiproliferative activity ([1]; compared to CH-2–1, average IC50): 13 fold

IC50 ([1]; Homo sapiens): 3.7 nM
Compound: COc1cc(C(=O)c2cccc(-c3ccc(C)cc3)n2)cc(OC)c1OC [CH-2–1, (6-(p-Tolyl)pyridin-2-yl)(3,4,5-trimethoxyphenyl)methanone, reference compound]

IC50 ([1]; Homo sapiens): 9.2 nM
Compound: COc1cc(C(=O)c2cncc(-c3ccc(C)c(O)c3)n2)cc(OC)c1OC [Compound 40a, (6-(3-Hydroxy-4-methylphenyl)pyrazin-2-yl)(3,4,5-trimethoxyphenyl)methanone]

IC50 ([1]; Homo sapiens): 8.2 nM
Compound: COc1cc(C(=O)c2ccnc(-c3ccc(C)c(O)c3)n2)cc(OC)c1OC [Compound 46a, (2-(3-Hydroxy-4-methylphenyl)pyrimidin-4-yl)(3,4,5-trimethoxyphenyl)methanone]

fold improvement of half-life in human liver microsomes [2]: 3 fold
Compound: COc1cc(C(=O)c2cc(OC)c(OC)c(OC)c2)nc(-c2ccc(C)c(O)c2)c1 [Compound 55b, (6-(3-Hydroxy-4-methylphenyl)-4-methoxypyridin-2-yl)(3,4,5-trimethoxyphenyl)methanone]

IC50 ([1]; Homo sapiens): 4.2 nM
Compound: COc1cc(C(=O)c2cncc(-c3ccc(C)cc3)n2)cc(OC)c1OC [Compound 35, (6-(p-Tolyl)pyrazin-2-yl)(3,4,5-trimethoxyphenyl)methanone]

IC50 ([1]; Homo sapiens): 33.7 nM
Compound: COc1cc(C(=O)c2cncc(-c3cccc4[nH]ncc34)n2)cc(OC)c1OC [Compound 40c, (6-(1H-Indazol-4-yl)pyrazin-2-yl)(3,4,5-trimethoxyphenyl)-methanone]

Compound: (6-(Indolin-6-yl)pyridin-2-yl)(3,4,5-trimethoxyphenyl)methanone [Compound 4b]
IC50 [20]: 5.3 ± 1 nM | IC50 [21]: 5.9 ± 1.4 nM | IC50 [22]: 5.5 ± 1.2 nM | IC50 [23]: 5 ± 1 nM | IC50 [24]: 5.6 ± 1.4 nM | IC50 [25]: 5.9 ± 1.5 nM | IC50 ([1]; average over six cancer cell lines): 5.5 nM | metabolic stability in human liver microsome t1/2 ([2]; 0.5 mg/mL protein, 10 μM compound, NADPH): 15 ± 1.2 min | metabolic stability in mouse liver microsome t1/2 [26]: 4.2 ± 0.00 min
